Test results taken from ChEMBL document CHEMBL4689842, “EUbOPEN Chemogenomics Library wave 1” (2021).

Test system: U2OS
Assay: Multiplex assay against U2OS
Format: toxicity, cell-based
Details: human
Procedure, shortened: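 Per cents of healthy-nucleus cells form the tubulin, mitochondrial-mass and membrane-permeability phenotype values. Live cells were stained at seeding with Hoechst33342, BioTracker Green Microtubule Cytoskeleton Dye, MitoTracker Red and Annexin V Alexa Fluor 680. After compound addition they were imaged on a CQ1 microscope at 37°C and 5% CO2, and CellPathfinder machine-learning gating split them into Hoechst high-intensity objects or normal cells, normal cells into healthy, pyknosed or fragmented nuclei, and pyknosed cells into mitotic or apoptotic.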

[1] = 12 h, 1 µM, compound concentration 1 uM, replicate 1
[2] = 12 h, 1 µM, compound concentration 1 uM, replicate 2
[3] = 12 h, 10 µM, compound concentration 10 uM, replicate 1
[4] = 12 h, 10 µM, compound concentration 10 uM, replicate 2
[5] = 24 h, 1 µM, compound concentration 1 uM, replicate 1
[6] = 24 h, 1 µM, compound concentration 1 uM, replicate 2
[7] = 24 h, 10 µM, compound concentration 10 uM, replicate 1
[8] = 24 h, 10 µM, compound concentration 10 uM, replicate 2
[9] = 48 h, 1 µM, compound concentration 1 uM, replicate 1
[10] = 48 h, 1 µM, compound concentration 1 uM, replicate 2
[11] = 48 h, 10 µM, compound concentration 10 uM, replicate 1
[12] = 48 h, 10 µM, compound concentration 10 uM, replicate 2

O=C(Nc1ccc(Cl)cc1)Nc1cccc(-c2cccc(N3CCCC3)n2)c1
Population Apoptotic (%) [1]: 44% | Population Fragmented Nuclei (%) [1]: 11% | Population Healthy Nuclei (%) [1]: 79% | Population Hoechst High Intensity Objects (%) [1]: 10% | Population Membrane Permeable-Phenotype (%) [1]: 7% | Population Mitochondria Different-Phenotype (%) [1]: 7% | Population Mitotic Cells (%) [1]: 55% | Population Normal (%) [1]: 89% | Population Pyknosed Nuclei (%) [1]: 9% | Population Tubulin-Different-Phenotype (%) [1]: 7% | Total Cell Count [1]: 158 | Population Apoptotic (%) [2]: 25% | Population Fragmented Nuclei (%) [2]: 17% | Population Healthy Nuclei (%) [2]: 76% | Population Hoechst High Intensity Objects (%) [2]: 7% | Population Membrane Permeable-Phenotype (%) [2]: 10% | Population Mitochondria Different-Phenotype (%) [2]: 8% | Population Mitotic Cells (%) [2]: 75% | Population Normal (%) [2]: 92% | Population Pyknosed Nuclei (%) [2]: 6% | Population Tubulin-Different-Phenotype (%) [2]: 12% | Total Cell Count [2]: 83 | Population Apoptotic (%) [3]: 58% | Population Fragmented Nuclei (%) [3]: 10% | Population Healthy Nuclei (%) [3]: 65% | Population Hoechst High Intensity Objects (%) [3]: 10% | Population Membrane Permeable-Phenotype (%) [3]: 80% | Population Mitochondria Different-Phenotype (%) [3]: 12% | Population Mitotic Cells (%) [3]: 41% | Population Normal (%) [3]: 89% | Population Pyknosed Nuclei (%) [3]: 24% | Population Tubulin-Different-Phenotype (%) [3]: 82% | Total Cell Count [3]: 109 | Population Apoptotic (%) [4]: 72% | Population Fragmented Nuclei (%) [4]: 3% | Population Healthy Nuclei (%) [4]: 78% | Population Hoechst High Intensity Objects (%) [4]: 7% | Population Membrane Permeable-Phenotype (%) [4]: 69% | Population Mitochondria Different-Phenotype (%) [4]: 7% | Population Mitotic Cells (%) [4]: 27% | Population Normal (%) [4]: 92% | Population Pyknosed Nuclei (%) [4]: 17% | Population Tubulin-Different-Phenotype (%) [4]: 74% | Total Cell Count [4]: 69 | Population Apoptotic (%) [5]: 41% | Population Fragmented Nuclei (%) [5]: 6% | Population Healthy Nuclei (%) [5]: 83% | Population Membrane Permeable-Phenotype (%) [5]: 5% | Population Mitotic Cells (%) [5]: 58% | Population Pyknosed Nuclei (%) [5]: 9% | Population Tubulin-Different-Phenotype (%) [5]: 3% | Population Apoptotic (%) [6]: 20% | Population Fragmented Nuclei (%) [6]: 18% | Population Healthy Nuclei (%) [6]: 75% | Population Hoechst High Intensity Objects (%) [6]: 6% | Population Membrane Permeable-Phenotype (%) [6]: 7% | Population Mitochondria Different-Phenotype (%) [6]: 3% | Population Mitotic Cells (%) [6]: 80% | Population Normal (%) [6]: 93% | Population Pyknosed Nuclei (%) [6]: 6% | Population Tubulin-Different-Phenotype (%) [6]: 12% | Total Cell Count [6]: 94 | Population Apoptotic (%) [7]: 83% | Population Fragmented Nuclei (%) [7]: 17% | Population Healthy Nuclei (%) [7]: 54% | Population Hoechst High Intensity Objects (%) [7]: 21% | Population Membrane Permeable-Phenotype (%) [7]: 53% | Population Mitochondria Different-Phenotype (%) [7]: 13% | Population Mitotic Cells (%) [7]: 16% | Population Normal (%) [7]: 78% | Population Pyknosed Nuclei (%) [7]: 28% | Population Tubulin-Different-Phenotype (%) [7]: 61% | Total Cell Count [7]: 131 | Population Apoptotic (%) [8]: 72% | Population Fragmented Nuclei (%) [8]: 13% | Population Hoechst High Intensity Objects (%) [8]: 25% | Population Membrane Permeable-Phenotype (%) [8]: 46% | Population Mitochondria Different-Phenotype (%) [8]: 15% | Population Mitotic Cells (%) [8]: 27% | Population Normal (%) [8]: 74% | Population Pyknosed Nuclei (%) [8]: 31% | Population Tubulin-Different-Phenotype (%) [8]: 46% | Total Cell Count [8]: 81 | Population Apoptotic (%) [9]: 30% | Population Fragmented Nuclei (%) [9]: 4% | Population Healthy Nuclei (%) [9]: 88% | Population Hoechst High Intensity Objects (%) [9]: 6% | Population Membrane Permeable-Phenotype (%) [9]: 1% | Population Mitochondria Different-Phenotype (%) [9]: 5% | Population Mitotic Cells (%) [9]: 69% | Population Normal (%) [9]: 93% | Population Pyknosed Nuclei (%) [9]: 6% | Population Tubulin-Different-Phenotype (%) [9]: 2% | Total Cell Count [9]: 245 | Population Apoptotic (%) [10]: 50% | Population Fragmented Nuclei (%) [10]: 8% | Population Healthy Nuclei (%) [10]: 83% | Population Hoechst High Intensity Objects (%) [10]: 5% | Population Membrane Permeable-Phenotype (%) [10]: 4% | Population Mitochondria Different-Phenotype (%) [10]: 9% | Population Mitotic Cells (%) [10]: 50% | Population Normal (%) [10]: 94% | Population Pyknosed Nuclei (%) [10]: 7% | Population Tubulin-Different-Phenotype (%) [10]: 12% | Total Cell Count [10]: 110 | Population Apoptotic (%) [11]: 91% | Population Fragmented Nuclei (%) [11]: 21% | Population Healthy Nuclei (%) [11]: 33% | Population Hoechst High Intensity Objects (%) [11]: 31% | Population Membrane Permeable-Phenotype (%) [11]: 31% | Population Mitochondria Different-Phenotype (%) [11]: 29% | Population Mitotic Cells (%) [11]: 8% | Population Normal (%) [11]: 68% | Population Pyknosed Nuclei (%) [11]: 44% | Population Tubulin-Different-Phenotype (%) [11]: 33% | Total Cell Count [11]: 221 | Population Apoptotic (%) [12]: 87% | Population Fragmented Nuclei (%) [12]: 19% | Population Healthy Nuclei (%) [12]: 26% | Population Hoechst High Intensity Objects (%) [12]: 39% | Population Membrane Permeable-Phenotype (%) [12]: 40% | Population Mitochondria Different-Phenotype (%) [12]: 25% | Population Mitotic Cells (%) [12]: 12% | Population Normal (%) [12]: 60% | Population Pyknosed Nuclei (%) [12]: 53% | Population Tubulin-Different-Phenotype (%) [12]: 48% | Total Cell Count [12]: 108
